In ChEMBL document CHEMBL4002555, “Bioactive Pentacyclic Triterpenoids from the Leaves of Cleistocalyx operculatus” (J Nat Prod, 2016) one finds inhibition and IC50 data, which are given here for 9 compounds.

In general, pIC50 refers to the IC50 on a negative log10 scale, so that one unit is a factor of ten. Read a high pIC50 as a low IC50.

Each structure is given as a SMILES string. pIC50: −log10 of the molar value.

The subject of data set [1] is RAW264.7. Description: Anti-inflammatory activity in mouse RAW264.7 cells assessed as inhibition of LPS-induced TNF-alpha production at 2 uM pretreated for 1 hr followed by LPS stimulation measured after 24 hrs by ELISA relative to control. The format is functional. Summed up: (§1)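 LPS-stimulated RAW 264.7 macrophages, with IL-6 and TNF-α production read separately. Test concentrations were 0.4, 2, 10 and 50 μM, and dexamethasone was the reference drug. Results are given as percent inhibition of cytokine production.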
For orientation: An ELISA detects its analyte on a solid surface through an enzyme-linked reagent.

In data set [2] the test system is RAW264.7. Description: Anti-inflammatory activity in mouse RAW264.7 cells assessed as inhibition of LPS-induced TNF-alpha production at 50 uM pretreated for 1 hr followed by LPS stimulation measured after 24 hrs by ELISA relative to control. The format is functional. Summed up:
as §1

For data set [3], the system named is RAW264.7. Description: Anti-inflammatory activity in mouse RAW264.7 cells assessed as inhibition of LPS-induced IL-6 production at 50 uM pretreated for 1 hr followed by LPS stimulation measured after 24 hrs by ELISA relative to control. It is filed as functional. Summed up:
as §1

The test system of data set [4] is RAW264.7. Description: Anti-inflammatory activity in mouse RAW264.7 cells assessed as inhibition of LPS-induced IL-6 production at 10 uM pretreated for 1 hr followed by LPS stimulation measured after 24 hrs by ELISA relative to control. The format is functional. Summed up:
as §1

Data set [5] concerns RAW264.7. Nature of the data set: Anti-inflammatory activity in mouse RAW264.7 cells assessed as inhibition of LPS-induced TNF-alpha production at 10 uM pretreated for 1 hr followed by LPS stimulation measured after 24 hrs by ELISA relative to control. The format is functional. Summed up: as §1
Data set [6] is described as follows: Cytotoxicity against mouse RAW264.7 cells assessed as growth inhibition at 50 uM after 72 hrs by MTT assay relative to control. It is filed as cell-based. Particulars: read-out: GI.
The subject of a further data set is MCF7. Nature of the data set: Cytotoxicity against human MCF7 cells after 72 hrs by MTT assay. To be noted: MCF7, 72 h. It is filed as functional, cell-based. Summed up: (§2)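 MTT growth-inhibition assay in human HepG2 hepatocellular, NCI-N87 gastric and MCF-7 breast carcinoma lines, with a doxorubicin positive control. IC50 values are means ± SD from three individual experiments; >10.0 μM was taken as noncytotoxic.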

Another data set concerns HepG2. Nature of the data set: Cytotoxicity against human HepG2 cells after 72 hrs by MTT assay. It is filed as functional, cell-based. To be noted: HepG2, 72 h. Summed up:
as §2
(Formazan colour is commonly taken as a measure of viable cells.)

Data set [7] deals with RAW264.7. Description: Anti-inflammatory activity in mouse RAW264.7 cells assessed as inhibition of LPS-induced IL-6 production at 2 uM pretreated for 1 hr followed by LPS stimulation measured after 24 hrs by ELISA relative to control. The format is functional. Summed up: as §1
A further data set deals with NCI-N87. Description: Cytotoxicity against human NCI-N87 cells after 72 hrs by MTT assay. The format is functional, cell-based. Particulars: NCI-N87, 72 h. Summed up: as §2
Data set [8] concerns RAW264.7. Nature of the data set: Anti-inflammatory activity in mouse RAW264.7 cells assessed as inhibition of LPS-induced IL-6 production at 0.4 uM pretreated for 1 hr followed by LPS stimulation measured after 24 hrs by ELISA relative to control. The format is functional. Summed up: as §1
Data set [9] can be described thus: Cytotoxicity against mouse RAW264.7 cells assessed as growth inhibition at 2 uM after 72 hrs by MTT assay relative to control. It is filed as cell-based. To be noted: read-out: GI.
In data set [10] the test system is RAW264.7. Description: Anti-inflammatory activity in mouse RAW264.7 cells assessed as inhibition of LPS-induced TNF-alpha production at 0.4 uM pretreated for 1 hr followed by LPS stimulation measured after 24 hrs by ELISA relative to control. The format is functional. Summed up:
as §1

Data set [11] is described as follows: Cytotoxicity against mouse RAW264.7 cells assessed as growth inhibition at 10 uM after 72 hrs by MTT assay relative to control. Particulars: read-out: GI. It is filed as cell-based.

`CC1(C)CC[C@]2(C(=O)O)CC[C@]3(C)C(=C[C@@H](O)[C@@H]4[C@@]5(C)C[C@@H](O)[C@H](O)[C@@](C)(CO)[C@@H]5CC[C@]43C)[C@@H]2C1`: the inhibition at 2 µM in the data set on RAW264.7 [1] stood at 53.7%; in the data set with RAW264.7 [7], 68.1%. The inhibition at 50 µM was determined as 65.6% with RAW264.7 [2] and 74.9% in the data set on RAW264.7 [3]. Besides, the results for the inhibition at 10 µM in the data set with RAW264.7 [4] and in the data set with RAW264.7 [5] were 69.9% and 57.7%, respectively. Further, the inhibition at 72 h, 50 µM in data set [6] is under 5%. Moreover, the pIC50 with MCF7, in the data set on HepG2 and in the data set on NCI-N87 was under 5.00 in each case.
Regarding `COC(=O)[C@]12CC=C(C)[C@@H](C)[C@@H]1[C@H]1CC[C@@H]3[C@@]4(C)CC[C@H](O)C(C)(C)[C@@H]4CC[C@@]3(C)[C@]1(C(=O)O)CC2`, the inhibition at 0.4 µM in the data set with RAW264.7 [8] was 38.4%; with RAW264.7 [10], 39.1%. Further, the inhibition at 2 µM in the data set on RAW264.7 [1] came out at 42.9%; in the data set with RAW264.7 [7], 51%. Besides, the figures for the pIC50 with MCF7, in the data set on HepG2 and in the data set on NCI-N87 were 5.31, 5.49 and 5.19, respectively. The inhibition at 72 h, 2 µM in data set [9] was under 5%.
For the compound `CC1(C)CC[C@@]23CC[C@]4(C)[C@@](OC2=O)([C@@H]3C1)[C@H]1O[C@H]1[C@@H]1[C@@]2(C)C[C@@H](O)[C@H](O)[C@@](C)(CO)[C@@H]2CC[C@]14C`, the inhibition at 0.4 µM with RAW264.7 [8] and in the data set on RAW264.7 [10] was under 50% each time. Besides, the inhibition at 2 µM with RAW264.7 [1] and in the data set with RAW264.7 [7] was under 50% in each case. Besides, the inhibition at 50 µM in the data set with RAW264.7 [2] and in the data set with RAW264.7 [3] was under 50% in each case. Further, the inhibition at 10 µM in the data set on RAW264.7 [4] and in the data set on RAW264.7 [5] was under 50% each time. Further, the inhibition at 72 h, 50 µM in data set [6] was under 5%. For the same compound, the pIC50 in the data set with MCF7, in the data set with HepG2 and with NCI-N87 was under 5.00 throughout.
For `CC1(C)CC[C@]2(C(=O)O)CC[C@]3(C)C(=CC(=O)[C@@H]4[C@@]5(C)C[C@@H](O)[C@H](O)[C@@](C)(CO)[C@@H]5CC[C@]43C)[C@@H]2C1`, the inhibition at 2 µM in the data set on RAW264.7 [1] was under 10%; in the data set with RAW264.7 [7], 33.8%. For the same compound, the inhibition at 50 µM in the data set with RAW264.7 [2] came out at 18.8%; with RAW264.7 [3], 63%. The inhibition at 10 µM in the data set on RAW264.7 [4] is 35.2%; in the data set on RAW264.7 [5] it was under 10%. For the same compound, the inhibition at 72 h, 50 µM in data set [6] is under 5%. Also, the negative-log IC50 (pIC50) with MCF7, in the data set with HepG2 and with NCI-N87 was under 5.00 each time.
With `C=C1CC[C@]2(C(=O)O)CC[C@]3(C)C(=C[C@@H](OC)[C@@H]4[C@@]5(C)C[C@@H](O)[C@H](O)[C@@](C)(CO)[C@@H]5CC[C@]43C)[C@@H]2[C@H]1C`, the inhibition at 0.4 µM in the data set with RAW264.7 [8] and in the data set on RAW264.7 [10] was under 50% throughout. In addition, the inhibition at 2 µM in the data set on RAW264.7 [1] and in the data set on RAW264.7 [7] was under 50% in each case. Also, the inhibition at 50 µM with RAW264.7 [2] and in the data set on RAW264.7 [3] was under 50% each time. The inhibition at 10 µM in the data set on RAW264.7 [4] and in the data set on RAW264.7 [5] was under 50% each time. Moreover, the inhibition at 72 h, 50 µM in data set [6] is under 5%. For the same compound, the pIC50 in the data set on MCF7, in the data set on HepG2 and in the data set with NCI-N87 was under 5.00 in each case.
Consider `CO[C@@H]1C=C2[C@@H]3CC(C)(C)CC[C@]3(C(=O)O)CC[C@@]2(C)[C@]2(C)CC[C@@H]3[C@](C)(C[C@@H](O)[C@H](O)[C@@]3(C)CO)[C@@H]12`, for which the inhibition at 2 µM with RAW264.7 [1] worked out at 22%; in the data set on RAW264.7 [7] it was 42.3%. In addition, the inhibition at 50 µM with RAW264.7 [2] was 52.8%; in the data set with RAW264.7 [3], 68.8%. For the same compound, the inhibition at 10 µM was 64.8% with RAW264.7 [4] and 54.1% in the data set with RAW264.7 [5]. Moreover, the inhibition at 72 h, 50 µM in data set [6] was under 5%. Also, the pIC50 in the data set on MCF7, with HepG2 and in the data set on NCI-N87 was under 5.00 each time.
On to `C=C1CC[C@]2(C(=O)O)CC[C@]3(C)C(=CC(=O)[C@@H]4[C@@]5(C)C[C@@H](O)[C@H](O)[C@@](C)(CO)[C@@H]5CC[C@]43C)[C@@H]2[C@H]1C`, for which the inhibition at 0.4 µM in the data set with RAW264.7 [8] and with RAW264.7 [10] was under 50% each time. Moreover, the inhibition at 2 µM in the data set on RAW264.7 [1] and in the data set with RAW264.7 [7] was under 50% throughout. Moreover, the inhibition at 50 µM with RAW264.7 [2] and in the data set with RAW264.7 [3] was under 50% each time. Also, the inhibition at 10 µM in the data set with RAW264.7 [4] and in the data set on RAW264.7 [5] was under 50% each time. For the same compound, in data set [6], the inhibition at 72 h, 50 µM is under 5%. In addition, the pIC50 in the data set on MCF7, in the data set on HepG2 and in the data set with NCI-N87 was under 5.00 each time.
Take `C[C@H]1[C@H](C)CC[C@]2(C(=O)O)CC[C@]3(C)C(=CC[C@@H]4[C@@]5(C)C[C@@H](O)[C@H](O)C(C)(C)[C@@H]5CC[C@]43C)[C@H]12` [COROSOLIC ACID]: the inhibition at 0.4 µM in the data set with RAW264.7 [8] and in the data set on RAW264.7 [10] was under 50% each time. Moreover, the inhibition at 2 µM in the data set on RAW264.7 [1] and in the data set with RAW264.7 [7] was under 50% each time. Also, in data set [11], the inhibition at 72 h, 10 µM is under 5%. The inhibition at 50 µM with RAW264.7 [2] and in the data set with RAW264.7 [3] was under 50% throughout. Also, the inhibition at 10 µM with RAW264.7 [4] and in the data set with RAW264.7 [5] was under 50% throughout. Besides, the pIC50 in the data set with MCF7 was under 5.00; in the data set on HepG2, under 5.00; with NCI-N87, 5.36.
On to `CC1(C)CC[C@]2(C(=O)O)CC[C@]3(C)C(=CC[C@@H]4[C@@]5(C)C[C@@H](O)[C@H](O)C(C)(C)[C@@H]5CC[C@]43C)[C@@H]2C1` [MASLINIC ACID], for which the inhibition at 0.4 µM in the data set with RAW264.7 [8] and in the data set with RAW264.7 [10] was under 50% each time. Besides, the inhibition at 2 µM in the data set on RAW264.7 [1] and with RAW264.7 [7] was under 50% throughout. Besides, the inhibition at 72 h, 10 µM in data set [11] was under 5%. In addition, the inhibition at 50 µM in the data set with RAW264.7 [2] and in the data set with RAW264.7 [3] was under 50% throughout. Moreover, the inhibition at 10 µM with RAW264.7 [4] and in the data set on RAW264.7 [5] was under 50% throughout. Also, the pIC50 with MCF7, with HepG2 and with NCI-N87 was under 5.00 in each case.
